Laboratory results reported in ChEMBL document CHEMBL1136089, “Synthesis and in vitro activity of new methylenepiperidinyl and methylenepyrrolidinyl oxazolidinone antibacterial agents” (Bioorg Med Chem Lett, 2003).
Converted amounts (≈) assume the structure as drawn.

Columns and labels:
Enterococcus faecalis [1] = experiment: In vitro antibacterial activity against Enterococcus faecalis C6291 (E. f. 1); type: functional
Procedure, shortened: (§1)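 MIC by agar dilution on Mueller–Hinton agar, inoculum 10⁴ CFU/spot. Reported in μg/mL.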

Enterococcus faecalis [2] = experiment: In vitro antibacterial activity against Enterococcus faecalis C6301 (E. f. 1); type: functional; procedure, shortened: as §1
[3] = test system: Staphylococcus epidermidis; experiment: In vitro antibacterial activity against Staphylococcus epidermis ATCC 1228; type: functional; procedure, shortened: as §1
[4] = test system: Staphylococcus epidermidis; experiment: In vitro antibacterial activity against Staphylococcus epidermis C2235; type: functional; procedure, shortened: as §1
Staphylococcus aureus [5] = experiment: In vitro antibacterial activity against Staphylococcus aureus; type: functional
Staphylococcus aureus [6] = experiment: In vitro antibacterial activity against ciprofloxacin-resistant Staphylococcus aureus (CRSA); type: functional
Staphylococcus aureus [7] = experiment: In vitro antibacterial activity against methicillin-resistant Staphylococcus aureus (MRSA); type: functional
Staphylococcus aureus [8] = experiment: In vitro antibacterial against methicillin-susceptible Staphylococcus aureus (MSSA); type: functional
Streptococcus pyogenes [9] = experiment: In vitro antibacterial activity against Streptococcus pyogenes C6003
Streptococcus pyogenes [10] = experiment: In vitro antibacterial activity against Streptococcus pyogenes ATTCC8668
Enterococcus faecium = experiment: In vitro antibacterial activity against vancomycin-resistant Enterococcus faecium C6487
[11] = Half-life in male rat; type: ADME, organism-based; conditions: in vivo
Procedure, shortened: (§2)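 Single oral dose of 15 mg/Kg to rats, with compound dissolved in 50% PEG solution.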

[12] = Cmax in male rat; type: ADME, organism-based; conditions: in vivo; procedure, shortened: as §2
[13] = Tmax in male rat; type: ADME, organism-based; conditions: in vivo; procedure, shortened: as §2
[14] = Area under curve was determined in male rat; type: ADME, organism-based; conditions: in vivo; procedure, shortened: as §2

| Compound | MIC (Enterococcus faecalis [1]) | MIC (Enterococcus faecalis [2]) | MIC [3] | MIC [4] | MIC (Staphylococcus aureus [5]) | MIC (Staphylococcus aureus [6]) | MIC (Staphylococcus aureus [7]) | MIC (Staphylococcus aureus [8]) | MIC (Streptococcus pyogenes [9]) | MIC (Streptococcus pyogenes [10]) | MIC (Enterococcus faecium) | half-life [11] | Cmax [12] | Tmax [13] | AUC [14] |
| --- | --- | --- | --- | --- | --- | --- | --- | --- | --- | --- | --- | --- | --- | --- | --- |
| CO/N=C(\C)C=C1CCN(c2ccc(N3C[C@H](CNC(C)=O)OC3=O)cc2F)CC1 | 8 µg/mL (≈ 19.1 µM) | 8 µg/mL (≈ 19.1 µM) | 8 µg/mL (≈ 19.1 µM) | 8 µg/mL (≈ 19.1 µM) | 16 µg/mL (≈ 38.2 µM) | 16 µg/mL (≈ 38.2 µM) | 8 µg/mL (≈ 19.1 µM) | 16 µg/mL (≈ 38.2 µM) | 8 µg/mL (≈ 19.1 µM) | 2 µg/mL (≈ 4.78 µM) | 4 µg/mL (≈ 9.56 µM) |  |  |  |  |
| CC(=O)C=C1CCN(c2ccc(N3C[C@H](CNC(C)=O)OC3=O)cc2F)CC1 | 16 µg/mL (≈ 41.1 µM) | 8 µg/mL (≈ 20.5 µM) | 1 µg/mL (≈ 2.57 µM) | 8 µg/mL (≈ 20.5 µM) | 8 µg/mL (≈ 20.5 µM) | 16 µg/mL (≈ 41.1 µM) | 16 µg/mL (≈ 41.1 µM) | 16 µg/mL (≈ 41.1 µM) | 16 µg/mL (≈ 41.1 µM) | 0.25 µg/mL (≈ 0.642 µM) | 8 µg/mL (≈ 20.5 µM) |  |  |  |  |
| CC(=O)NC[C@H]1CN(c2ccc(N3CCC(=C(C#N)C#N)CC3)c(F)c2)C(=O)O1 | 4 µg/mL (≈ 10.1 µM) | 2 µg/mL (≈ 5.03 µM) | 1 µg/mL (≈ 2.52 µM) | 2 µg/mL (≈ 5.03 µM) | 2 µg/mL (≈ 5.03 µM) | 4 µg/mL (≈ 10.1 µM) | 2 µg/mL (≈ 5.03 µM) | 4 µg/mL (≈ 10.1 µM) | 4 µg/mL (≈ 10.1 µM) | 1 µg/mL (≈ 2.52 µM) | 4 µg/mL (≈ 10.1 µM) |  |  |  |  |
| CO/N=C/C=C1CCN(c2ccc(N3C[C@H](CNC(C)=O)OC3=O)cc2F)CC1 | 4 µg/mL (≈ 9.89 µM) | 4 µg/mL (≈ 9.89 µM) | 1 µg/mL (≈ 2.47 µM) | 2 µg/mL (≈ 4.95 µM) | 8 µg/mL (≈ 19.8 µM) | 4 µg/mL (≈ 9.89 µM) | 4 µg/mL (≈ 9.89 µM) | 8 µg/mL (≈ 19.8 µM) | 2 µg/mL (≈ 4.95 µM) | 1 µg/mL (≈ 2.47 µM) | 4 µg/mL (≈ 9.89 µM) |  |  |  |  |
| CC(=O)NC[C@H]1CN(c2ccc(N3CCC(=CC(C)O)CC3)c(F)c2)C(=O)O1 (stereo partly specified) | 8 µg/mL (≈ 20.4 µM) | 4 µg/mL (≈ 10.2 µM) | 2 µg/mL (≈ 5.11 µM) | 4 µg/mL (≈ 10.2 µM) | 8 µg/mL (≈ 20.4 µM) | 8 µg/mL (≈ 20.4 µM) | 4 µg/mL (≈ 10.2 µM) | 16 µg/mL (≈ 40.9 µM) | 8 µg/mL (≈ 20.4 µM) | 2 µg/mL (≈ 5.11 µM) | 4 µg/mL (≈ 10.2 µM) |  |  |  |  |
| CC(=O)NC[C@H]1CN(c2ccc(N3CCC(=C/C=N/O)CC3)c(F)c2)C(=O)O1 | 4 µg/mL (≈ 10.2 µM) | 4 µg/mL (≈ 10.2 µM) | 1 µg/mL (≈ 2.56 µM) | 4 µg/mL (≈ 10.2 µM) | 8 µg/mL (≈ 20.5 µM) | 8 µg/mL (≈ 20.5 µM) | 4 µg/mL (≈ 10.2 µM) | 8 µg/mL (≈ 20.5 µM) | 4 µg/mL (≈ 10.2 µM) | 2 µg/mL (≈ 5.12 µM) | 4 µg/mL (≈ 10.2 µM) |  |  |  |  |
| CC(=O)NC[C@H]1CN(c2ccc(N3CCC(=CC#N)CC3)c(F)c2)C(=O)O1 | 2 µg/mL (≈ 5.37 µM) | 2 µg/mL (≈ 5.37 µM) | 0.5 µg/mL (≈ 1.34 µM) | 1 µg/mL (≈ 2.69 µM) | 2 µg/mL (≈ 5.37 µM) | 2 µg/mL (≈ 5.37 µM) | 1 µg/mL (≈ 2.69 µM) | 4 µg/mL (≈ 10.7 µM) | 2 µg/mL (≈ 5.37 µM) | 0.5 µg/mL (≈ 1.34 µM) | 4 µg/mL (≈ 10.7 µM) | 8.14 h | 1320 ng/mL | 0.5 h | 6810 ng·h/mL |
| CC(=O)NC[C@H]1CN(c2ccc(N3CCC(=CC=O)CC3)c(F)c2)C(=O)O1 | 8 µg/mL (≈ 21.3 µM) | 4 µg/mL (≈ 10.7 µM) | 1 µg/mL (≈ 2.66 µM) | 2 µg/mL (≈ 5.33 µM) | 8 µg/mL (≈ 21.3 µM) | 4 µg/mL (≈ 10.7 µM) | 4 µg/mL (≈ 10.7 µM) | 8 µg/mL (≈ 21.3 µM) | 8 µg/mL (≈ 21.3 µM) | 2 µg/mL (≈ 5.33 µM) | 8 µg/mL (≈ 21.3 µM) |  |  |  |  |
| CCOC(=O)C(C#N)=C1CCN(c2ccc(N3C[C@H](CNC(C)=O)OC3=O)cc2F)CC1 | 4 µg/mL (≈ 9 µM) | 2 µg/mL (≈ 4.5 µM) | 1 µg/mL (≈ 2.25 µM) | 2 µg/mL (≈ 4.5 µM) | 4 µg/mL (≈ 9 µM) | 4 µg/mL (≈ 9 µM) | 4 µg/mL (≈ 9 µM) | 4 µg/mL (≈ 9 µM) | 4 µg/mL (≈ 9 µM) | 1 µg/mL (≈ 2.25 µM) | 2 µg/mL (≈ 4.5 µM) |  |  |  |  |
| CC(=O)NC[C@H]1CN(c2ccc(N3CCC(=C/C(C)=N/O)CC3)c(F)c2)C(=O)O1 | 4 µg/mL (≈ 9.89 µM) | 4 µg/mL (≈ 9.89 µM) | 1 µg/mL (≈ 2.47 µM) | 4 µg/mL (≈ 9.89 µM) | 8 µg/mL (≈ 19.8 µM) | 8 µg/mL (≈ 19.8 µM) | 4 µg/mL (≈ 9.89 µM) | 8 µg/mL (≈ 19.8 µM) | 4 µg/mL (≈ 9.89 µM) | 1 µg/mL (≈ 2.47 µM) | 4 µg/mL (≈ 9.89 µM) |  |  |  |  |
| CC(=O)NC[C@H]1CN(c2ccc(N3CCC(=C(C#N)C#N)C3)c(F)c2)C(=O)O1 |  | 16 µg/mL (≈ 41.7 µM) | 4 µg/mL (≈ 10.4 µM) | 4 µg/mL (≈ 10.4 µM) | 8 µg/mL (≈ 20.9 µM) | 8 µg/mL (≈ 20.9 µM) |  |  |  |  | 16 µg/mL (≈ 41.7 µM) |  |  |  |  |
| CCOC(=O)/C(C#N)=C1/CCN(c2ccc(N3C[C@H](CNC(C)=O)OC3=O)cc2F)C1 |  | 32 µg/mL (≈ 74.3 µM) | 8 µg/mL (≈ 18.6 µM) | 8 µg/mL (≈ 18.6 µM) | 16 µg/mL (≈ 37.2 µM) | 16 µg/mL (≈ 37.2 µM) |  |  |  |  | 16 µg/mL (≈ 37.2 µM) |  |  |  |  |
